Test results published in ChEMBL document CHEMBL1137848, “Discovery of isoxazolinone antibacterial agents. Nitrogen as a replacement for the stereogenic center found in oxazolidinone antibacterials” (2004).
≈ marks a conversion by molar mass, not a printed value.

Tests used:
Assay type in all cases: functional
[1] = tested on: Enterococcus faecalis; assay: Minimum inhibitory concentration against Enterococcus faecalis (strain A20688) in absence of calf serum
Method in brief: (§1)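 Broth microdilution MIC per NCCLS method in Mueller-Hinton broth without serum. Final inoculum approximately 5·10⁵ CFU/well in microtiter plates, incubated 35 °C for 18 h in ambient air.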

[2] = tested on: Staphylococcus aureus; assay: Minimum inhibitory concentration against Staphylococcus aureus (strain A15090) in absence of calf serum; method in brief: as §1
[3] = tested on: Haemophilus influenzae; assay: Minimum inhibitory concentration against Haemophilus influenzae (strain A20191) in absence of calf serum
Method in brief: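 MIC by NCCLS microbroth dilution in Haemophilus test medium broth without serum. Inoculum approximately 5·10⁵ CFU/well in microtiter plates, incubated at 35 °C for 18 h in ambient air.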

[4] = tested on: Enterococcus faecalis; assay: Minimum inhibitory concentration against Enterococcus faecalis (strain A20688) in presence of 50% calf serum
Method in brief: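 Broth microdilution MIC per NCCLS method in Mueller-Hinton broth supplemented with 50% calf serum. Final inoculum approximately 5·10⁵ CFU/well, incubated 35 °C for 18 h in ambient air.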

[5] = tested on: Staphylococcus aureus; assay: Minimum inhibitory concentration against Staphylococcus aureus (strain A15090) in presence of 50% calf serum
Method in brief: (§2)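 Microbroth dilution MIC following the NCCLS method, with 50% calf serum added. Mueller-Hinton broth, inoculum approximately 5·10⁵ CFU/well, incubated at 35 °C for 18 h in ambient air.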

[6] = tested on: Staphylococcus aureus; assay: Minimum inhibitory concentration against methicillin resistant Staphylococcus aureus (strain A27223) in presence of 50% calf serum; method in brief: as §2
[7] = tested on: Staphylococcus aureus; assay: Minimum inhibitory concentration against methicillin resistant Staphylococcus aureus (strain A27223) in absence of calf serum
Method in brief: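 Microbroth dilution MIC following the NCCLS method, no serum added. Mueller-Hinton broth, inoculum approximately 5·10⁵ CFU/well, incubated at 35 °C for 18 h in ambient air.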

SMILES	MIC [1]	MIC [2]	MIC [3]	MIC [4]	MIC [5]	MIC [6]	MIC [7]
CC(=O)NCn1cc(-c2cc(C(F)(F)F)cc(C(F)(F)F)c2)c(=O)o1	> 128 µg/mL	> 128 µg/mL	> 64 µg/mL	–	–	–	–
CC(=O)NCn1cc(-c2ccc(C(C)C)cc2)c(=O)o1	2 µg/mL (≈ 7.29 µM)	1 µg/mL (≈ 3.65 µM)	–	8 µg/mL	4 µg/mL	–	–
COc1ccc(-c2cnoc2O)cc1	> 128 µg/mL	> 128 µg/mL	> 64 µg/mL	> 64 µg/mL	> 64 µg/mL	–	–
NC(=O)Cn1cc(-c2ccccc2)c(=O)o1	> 128 µg/mL	–	> 64 µg/mL	–	–	–	–
CC(=O)NCn1cc(-c2ccccc2)c(=O)o1	16 µg/mL (≈ 68.9 µM)	8 µg/mL (≈ 34.4 µM)	8 µg/mL (≈ 34.4 µM)	16 µg/mL	16 µg/mL	8 µg/mL	4 µg/mL (≈ 17.2 µM)
COc1cc(OC)cc(-c2cn(CNC(C)=O)oc2=O)c1	> 128 µg/mL	> 128 µg/mL	64 µg/mL (≈ 219 µM)	–	–	–	–
CC(=O)NCn1cc(-c2ccc3c(c2)OCO3)c(=O)o1	1 µg/mL (≈ 3.62 µM)	2 µg/mL (≈ 7.24 µM)	16 µg/mL (≈ 57.9 µM)	8 µg/mL	4 µg/mL	4 µg/mL	1 µg/mL (≈ 3.62 µM)
CSc1ccc(-c2cn(CNC(C)=O)oc2=O)cc1	1 µg/mL (≈ 3.59 µM)	2 µg/mL (≈ 7.19 µM)	8 µg/mL (≈ 28.7 µM)	16 µg/mL	16 µg/mL	8 µg/mL	1 µg/mL (≈ 3.59 µM)
COc1ccc(-c2cn(CNC(C)=O)oc2=O)cc1OC	> 128 µg/mL	128 µg/mL (≈ 438 µM)	> 64 µg/mL	> 64 µg/mL	> 64 µg/mL	–	64 µg/mL (≈ 219 µM)
COc1ccc(-c2cn(CNC(C)=O)oc2=O)cc1	2 µg/mL (≈ 7.63 µM)	2 µg/mL (≈ 7.63 µM)	16 µg/mL (≈ 61 µM)	8 µg/mL	4 µg/mL	4 µg/mL	1 µg/mL (≈ 3.81 µM)
CC(=O)NCn1cc(-c2cccc(C)c2)c(=O)o1	32 µg/mL (≈ 130 µM)	8 µg/mL (≈ 32.5 µM)	> 64 µg/mL	–	–	–	4 µg/mL (≈ 16.2 µM)
CC(=O)NCn1cc(-c2ccc(F)cc2)c(=O)o1	> 128 µg/mL	> 128 µg/mL	32 µg/mL (≈ 128 µM)	> 64 µg/mL	> 64 µg/mL	–	–
